From ChEMBL document CHEMBL4373708 (J Med Chem, 2019)
Active and inactive are the calls of the source. No cut-off for these calls is given here.

Experiments:
Format in all cases: cell-based
[1] = molecular target: T1, Pendrin (Mus musculus) (UniProt Q9R155); experiment: Inhibition of mouse slc26a4 expressed in FRT cells co-expressing EYFP-H148Q/I152L/F46L assessed as reduction in protein-mediated chloride/iodide exchange at 10 uM preincubated for 10 mins followed by NaI-substituted PBS addition and measured by YFP-based fluorescence assay
T1 sequence (whole entry): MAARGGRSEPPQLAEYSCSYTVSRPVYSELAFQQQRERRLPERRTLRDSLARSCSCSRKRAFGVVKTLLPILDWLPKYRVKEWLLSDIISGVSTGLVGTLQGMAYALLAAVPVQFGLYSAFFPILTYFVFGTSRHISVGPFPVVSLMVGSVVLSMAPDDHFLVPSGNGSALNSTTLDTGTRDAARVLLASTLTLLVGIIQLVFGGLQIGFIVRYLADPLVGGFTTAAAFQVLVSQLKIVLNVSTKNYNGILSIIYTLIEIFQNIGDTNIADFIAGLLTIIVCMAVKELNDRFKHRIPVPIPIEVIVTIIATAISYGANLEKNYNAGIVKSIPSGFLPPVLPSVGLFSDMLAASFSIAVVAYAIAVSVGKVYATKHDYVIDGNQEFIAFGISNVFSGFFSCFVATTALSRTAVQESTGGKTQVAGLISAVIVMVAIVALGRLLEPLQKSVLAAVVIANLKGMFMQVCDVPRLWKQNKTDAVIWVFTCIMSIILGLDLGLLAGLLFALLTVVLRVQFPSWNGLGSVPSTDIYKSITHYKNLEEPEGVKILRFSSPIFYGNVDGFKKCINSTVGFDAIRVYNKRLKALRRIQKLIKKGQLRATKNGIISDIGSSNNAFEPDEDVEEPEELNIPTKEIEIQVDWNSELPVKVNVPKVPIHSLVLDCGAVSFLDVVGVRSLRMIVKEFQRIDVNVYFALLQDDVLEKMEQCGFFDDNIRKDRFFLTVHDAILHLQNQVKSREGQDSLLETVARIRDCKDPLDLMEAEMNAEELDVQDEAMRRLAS
Outline: (§1)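 FRT cells expressing the given slc26 transporter plus EYFP-H148Q/I152L/F46L were preincubated 10 min with 0 or 10 µM compound in PBS. Iodide-substituted PBS was then added (140 mM NaCl replaced by NaI). The rate of YFP fluorescence quenching gave chloride/iodide exchange.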

[2] = molecular target: T2, Solute carrier family 26 member 9 (Homo sapiens) (UniProt Q7LBE3); experiment: Inhibition of human slc26a9 expressed in FRT cells co-expressing EYFP-H148Q/I152L/F46L assessed as reduction in protein-mediated chloride/iodide exchange at 10 uM preincubated for 10 mins followed by NaI-substituted PBS addition and measured by YFP-based fluorescence assay; outline: as §1
T2 sequence (whole entry): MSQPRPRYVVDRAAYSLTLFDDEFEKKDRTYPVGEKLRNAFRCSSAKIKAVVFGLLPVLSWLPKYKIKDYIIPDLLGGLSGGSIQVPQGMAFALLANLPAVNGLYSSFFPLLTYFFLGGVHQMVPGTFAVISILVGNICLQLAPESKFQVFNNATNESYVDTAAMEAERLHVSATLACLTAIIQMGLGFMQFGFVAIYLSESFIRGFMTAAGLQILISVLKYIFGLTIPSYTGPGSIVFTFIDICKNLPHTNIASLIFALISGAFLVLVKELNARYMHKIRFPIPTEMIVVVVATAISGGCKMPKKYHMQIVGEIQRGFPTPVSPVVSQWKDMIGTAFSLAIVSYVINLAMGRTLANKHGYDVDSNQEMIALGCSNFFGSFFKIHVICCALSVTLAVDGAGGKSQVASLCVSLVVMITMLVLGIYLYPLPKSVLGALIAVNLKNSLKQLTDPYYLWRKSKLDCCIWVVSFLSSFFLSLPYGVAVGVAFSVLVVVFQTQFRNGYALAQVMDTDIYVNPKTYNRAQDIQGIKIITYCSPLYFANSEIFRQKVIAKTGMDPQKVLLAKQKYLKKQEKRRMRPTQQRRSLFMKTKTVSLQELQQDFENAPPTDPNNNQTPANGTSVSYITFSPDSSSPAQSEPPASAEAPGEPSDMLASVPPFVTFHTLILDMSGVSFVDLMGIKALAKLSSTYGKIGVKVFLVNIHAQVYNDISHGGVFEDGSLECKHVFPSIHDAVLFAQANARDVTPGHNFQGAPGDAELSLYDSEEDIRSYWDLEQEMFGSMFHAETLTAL

[3] = molecular target: T3, Solute carrier family 26 member 6 (Mus musculus) (UniProt Q8CIW6); experiment: Inhibition of mouse slc26a6 expressed in FRT cells co-expressing EYFP-H148Q/I152L/F46L assessed as reduction in protein-mediated chloride/iodide exchange at 10 uM preincubated for 10 mins followed by NaI-substituted PBS addition and measured by YFP-based fluorescence assay; outline: as §1
T3 sequence (whole entry): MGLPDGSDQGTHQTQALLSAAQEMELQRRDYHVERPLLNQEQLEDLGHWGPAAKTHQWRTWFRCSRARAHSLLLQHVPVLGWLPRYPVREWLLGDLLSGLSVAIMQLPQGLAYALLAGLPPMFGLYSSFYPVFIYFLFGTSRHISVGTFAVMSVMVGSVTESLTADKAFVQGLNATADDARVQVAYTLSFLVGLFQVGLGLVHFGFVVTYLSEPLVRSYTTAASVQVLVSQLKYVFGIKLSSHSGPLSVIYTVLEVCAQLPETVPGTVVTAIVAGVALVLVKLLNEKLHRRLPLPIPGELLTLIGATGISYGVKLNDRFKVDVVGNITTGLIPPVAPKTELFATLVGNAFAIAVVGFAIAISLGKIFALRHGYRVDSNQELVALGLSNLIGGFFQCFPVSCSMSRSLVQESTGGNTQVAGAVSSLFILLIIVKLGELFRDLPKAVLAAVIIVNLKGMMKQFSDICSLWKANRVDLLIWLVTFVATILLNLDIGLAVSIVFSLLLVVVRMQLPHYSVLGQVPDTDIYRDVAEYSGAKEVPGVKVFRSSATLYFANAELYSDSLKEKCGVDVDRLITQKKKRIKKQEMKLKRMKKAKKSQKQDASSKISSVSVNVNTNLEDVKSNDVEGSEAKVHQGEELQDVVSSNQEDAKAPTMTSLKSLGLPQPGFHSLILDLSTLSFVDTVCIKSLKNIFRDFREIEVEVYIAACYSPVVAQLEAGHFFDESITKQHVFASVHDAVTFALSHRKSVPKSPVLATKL

inhibition [1] | inhibition [2] | inhibition [3] | Compound
inactive | inactive | inactive | Cc1c(CC(=O)O)c(=O)oc2c(C)c(OCc3cccc(C(F)(F)F)c3)ccc12
inactive | inactive | inactive | Cc1c(CC(=O)O)c(=O)oc2c(C)c(OCc3cccc(I)c3)ccc12
